This is a sample that favours compounds with a hit; in the whole collection about 1.3% have one here.
hiPSC survival: enhancers of human iPSC single-cell survival; hiPSC single-cell survival, ATPlite luminescence; 100% = ROCK inhibitor wells, 0% = DMSO; survival enhancement, % at 20 µM; actives 0.044% (n = 360,000); AID 602274; in the data active = survival enhancement above about 18%;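 note: cells exposed to compounds for 16 hours before the ATP read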
MT1-MMP act inh: inhibitors of human MT1-MMP activation | P50281 | HT1080 RFP-PRO-GFP cells, GFP/RFP ratio fluorescence, overnight; percent of plate control window, DMSO zero | GFP/RFP ratio change, % at 20 µM | actives 0.061% (n = 360,000) | AID 651647;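 active = GFP/RFP ratio change of at least 30% with cell ATP level not reduced by more than half and red fluorescence within 50% of control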
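Assay system: HT1080 cells carrying an RFP-PRO-GFP reporter | Dosing: Single dose of 20 µM compound, 1% DMSO final | Incubation: Cells overnight before dosing, compound overnight, 37 °C, 5% CO2 | Evaluation: GFP/RFP fluorescence ratio | Control set: DMSO and RFP-L50D-GFP cell wells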
FAS-TE inh: blocks the thioesterase domain of human fatty acid synthase. P49327. recombinant FAS-TE, OMFH fluorogenic substrate, fluorescence endpoint. inhibition, % at 15 µM. actives 0.67% (n = 360,000);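 active = compounds whose normalised, plate-corrected inhibition of enzyme fluorescence in the single-dose primary screen is 50% or more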;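 note: 0% = DMSO with enzyme and 100% = substrate without enzyme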
DAGLB inhibitor: diacylglycerol lipase beta (human) inhibition; actives 0.059% (n = 340,000); inhibition, % at 5.17 µM; Q8NCG7; HEK293T DAGLB membrane lysate, EnzChek fluorogenic substrate; in the data active = inhibition above about 34%;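 note: 0% = enzyme with vehicle and 100% = wells lacking enzyme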
Target sequence (Q8NCG7 whole entry, looked up): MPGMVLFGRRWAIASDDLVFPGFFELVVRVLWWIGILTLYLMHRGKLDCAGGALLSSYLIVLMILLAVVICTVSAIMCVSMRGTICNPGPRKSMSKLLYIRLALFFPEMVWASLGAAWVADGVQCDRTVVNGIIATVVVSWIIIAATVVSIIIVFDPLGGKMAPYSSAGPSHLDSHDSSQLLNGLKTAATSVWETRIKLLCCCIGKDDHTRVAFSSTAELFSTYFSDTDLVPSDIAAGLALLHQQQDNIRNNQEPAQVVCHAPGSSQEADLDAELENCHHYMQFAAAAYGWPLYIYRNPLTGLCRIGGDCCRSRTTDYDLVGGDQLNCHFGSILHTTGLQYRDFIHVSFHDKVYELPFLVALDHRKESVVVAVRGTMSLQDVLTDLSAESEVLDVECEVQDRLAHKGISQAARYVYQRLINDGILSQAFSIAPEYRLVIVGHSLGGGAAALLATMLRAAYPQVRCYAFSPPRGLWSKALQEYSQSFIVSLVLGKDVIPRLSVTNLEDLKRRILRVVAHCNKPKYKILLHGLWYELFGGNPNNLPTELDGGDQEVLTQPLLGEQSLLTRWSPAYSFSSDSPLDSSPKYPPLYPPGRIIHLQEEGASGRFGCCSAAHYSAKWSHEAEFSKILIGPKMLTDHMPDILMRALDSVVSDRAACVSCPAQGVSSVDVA
SKN-1 inh: blocks SKN-1 activity in C. elegans. actives 0.49% (n = 360,000). AID 624304. C. elegans VP596 Pgst-4::GFP/RFP ratio, acrylamide-induced, 24 h. inhibition, % at 21.8 µM;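 active = interference check ratio from 0.5 to 1.5 plus GFP to RFP signal ratio inhibition reaching or exceeding a fixed threshold, cut at about 30% in these data, passing the limit was not always enough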
FAS-TE inh conf: FAS thioesterase (human) inhibition, confirmation; shares compounds with FAS-TE inh; recombinant FAS-TE, OMFH fluorogenic substrate, fluorescence; inhibition, % at 15 µM; AID 624325; actives 45% (n = 2,300);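 active = compounds inhibiting the enzyme by at least 50% at 15 µM in any one of the replicates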;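 note: 0% = enzyme with DMSO only and 100% = wells lacking enzyme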
An asterisk follows results filed as active; nt = no result shown.

SMILES	hiPSC survival	MT1-MMP act inh	FAS-TE inh	DAGLB inhibitor	SKN-1 inh	FAS-TE inh conf
COc1ccc(NC(=O)/C(C#N)=C/c2c(C)nn(-c3ccc(F)cc3)c2Cl)cc1OC	-0.3	-9.2	56.1*	-0.1	5.4	33.0
CNC(=O)C[C@@H]1C(=O)N(c2ccc(Br)cc2)CC1(C)C	2.7	-1.6	-4.3	-0.7	-17.1	nt
COc1ccc(OCC(O)CNC(C)c2ccccc2)cc1 (centres undefined)	0.7	1.5	-2.0	0.9	-5.7	nt
CCc1ccc(C(=O)NNc2cc(Cl)ccc2Cl)cc1	0.4	-4.2	50.5*	-9.3	5.1	13.6
CNS(=O)(=O)c1cc(NC(=O)c2cnc(SC)n2-c2ccccc2)ccc1C	-0.3	0.4	2.1	1.9	16.6	nt
Cc1cc2nc(-c3cccc(Br)c3)c(Cc3ccccc3)n2c(C)c1Br	-0.8	3.2	14.1	nt	32.1	nt
O=C(NC(c1ccc(Cl)cc1)c1ccsc1)C1CCN(Cc2ccc(Oc3ccccc3)cc2)CC1 (centres undefined)	-1.7	-3.9	20.9	nt	7.1	nt
CC1CC(C)CN(C(=O)COC(=O)c2cc([N+](=O)[O-])ccc2N2CCOCC2)C1 (centres undefined)	-0.3	0.2	82.9*	-3.0	19.1	80.7*
Cc1ccc2nc(SCC(=O)Nc3ccc(C)c([N+](=O)[O-])c3)[nH]c2c1	-0.7	1.8	32.2	-2.1	-10.8	nt
CCN(C[C@H]1N[C@@](Cc2ccccc2)(C(=O)OC)[C@H]2C(=O)N(Cc3ccccc3)C(=O)[C@@H]12)C(=O)Nc1ccc(C(F)(F)F)cc1	-2.6	-21.0	61.9*	-1.3	8.4	16.7
CCOC1=C2[C@H]([C@H]3C(=O)N(c4ccccc4)C(=O)[C@H]3C1)[C@@H](C(C)C)N(S(=O)(=O)c1ccc(C)cc1)[C@H]2c1ccccc1	-0.4	1.4	57.6*	nt	14.5	21.1
CS(=O)(=O)c1ccc2nc(NC(=O)c3cc(-c4ccccc4)nn3-c3ccccc3)sc2c1	-1.3	-3.0	86.0*	-2.2	22.3	12.0
CC1=C(C(=O)Nc2ccccc2C(=O)N2CCN(c3ccccc3)CC2)SCCO1	0.7	-0.4	1.7	-0.9	-8.5	nt
Cc1c(Cl)c([N+](=O)[O-])nn1CCCC(=O)N(Cc1ccccc1)Cc1ccccc1	-0.5	-8.6	63.2*	-3.6	4.8	61.2*
CCCCCC(=O)N1CC2(CC(c3cccc(NC(=O)CC(c4ccccc4)c4ccccc4)c3)=NO2)C[C@@H]1C(N)=O (some centres undefined)	-1.5	0.1	14.6	3.0	-5.0	nt
CCOC1=C2[C@@H](CN(S(=O)(=O)c3ccc(C)cc3)[C@H]2c2cccc3ccccc23)[C@H]2C(=O)N(C3CCCCC3)C(=O)[C@H]2C1	-0.4	1.0	67.4*	nt	11.7	12.8
O=S1(=O)CCN(CCCCc2ccccc2)CC1	0.3	-1.3	-0.6	0.1	-0.5	nt
CC1(C(=O)NCc2ccccc2Br)CCN1C(=O)CCc1ccc(Cl)cc1Cl (centres undefined)	2.5	-0.4	16.9	nt	30.0	nt
Cc1c(Cl)c([N+](=O)[O-])nn1CCCC(=O)Nc1cc(Oc2ccccc2)cc([N+](=O)[O-])c1	-0.8	2.0	52.9*	1.1	1.4	10.2
COc1cccc(CNC(C)C(=O)Nc2ccc3c(c2)OCCO3)c1 (centres undefined)	0.1	-1.9	-1.3	1.1	-7.8	nt
Cc1ccc(CNC(=O)c2nn(C)c(C)c2[N+](=O)[O-])cc1	-1.1	-2.1	-6.5	-1.4	5.7	nt
COc1ccc(C(=O)O)cc1NC(=S)NC(=O)c1ccc(-c2ccc(Cl)cc2)o1	1.0	2.5	58.3*	0.9	14.0	66.4*
Cc1ccc(S(=O)(=O)N2C[C@H]3[C@H]4C(=O)N(C5CCCCC5)C(=O)[C@H]4CC(=O)[C@H]3[C@@H]2c2ccccc2Cl)cc1	0.9	-0.5	62.0*	nt	6.3	-1.0
CCc1ccc(S(=O)(=O)c2nnn3c2nc(NCCNC(C)=O)c2ccccc23)cc1	-1.0	3.0	76.7*	-1.7	-9.9	78.9*
O=C(CSc1ncnc2c1oc1ccccc12)Nc1ccccc1F	1.4	2.0	0.4	1.5	7.5	nt
Cc1cc(=O)n(CCO)c(O)c1C#N	-1.2	-7.9	-3.7	-1.3	15.6	nt
Cc1nn(CCCC(=O)Nc2cc(Oc3ccc(F)cc3)cc([N+](=O)[O-])c2)c(C)c1[N+](=O)[O-]	-0.4	-6.3	37.8	-2.5	-6.0	nt
